Bioassay records as filed in PubChem BioAssay.
Most compounds without a hit are left out; they make up all but 1.8% or so of the library.
RanGTP-Imp inh: disruptors of Ran-importin-beta complex formation – biochemical, FRET, CFP-Ran, YFP-importin-beta, homogeneous, primary screen; cell-free CFP-Ran/YFP-importin-beta FRET ratio; inhibition, % (no concentration beside the values); 300,000 tested, 1.1% active;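 active = more than half of the replicate wells show a fall in the fluorescence ratio signal beyond about 16%, limit read from the data, passing the limit was not always enough; inconclusive = exactly half of the replicate wells pass the set limit; inactive = fewer than half of replicates pass the limit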;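 also: 0% = DMSO wells and 100% = Ran loaded with GDP instead of GTP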
Runt-CBFb FRET: blocks binding of human RUNX1 Runt domain to CBFb | inhibition, % at 20 µM | AID 1496 | Cerulean-Runt/Venus-CBFb FRET ratio 530/480, 1 h | Q01196+Q13951 | 220,000 tested, 0.46% active;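 active = inhibition over about 50% at 20 µM in the single-dose screen, limit read from the data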;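 also: 0% = DMSO wells and 100% = excess unlabeled CBFb competitor control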
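Measured by: fluorescence energy transfer, 422 nm excitation, 530/480 nm emission; test system: Cerulean-tagged RUNX1 Runt domain (FRET donor) fusion protein; buffer or medium: Tris pH 7.5 buffer with BSA; compound: one dose, 20 µM compound, 1% DMSO; times: two 1 h room-temperature incubations shielded from light; benchmarks: unlabeled CBFb 5 µM, positive control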
Runt-SMMHC FRET: Runt domain-CBFb-SMMHC interaction inhibition. inhibition, % at 20 µM. Q01196+Q13951. Cerulean-Runt/Venus-CBFb-SMMHC FRET ratio 530/480, 1 h. 220,000 tested, 0.74% active;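 active = mean inhibition across duplicate retests at 20 µM reaching about 50%, limit read from the data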;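 also: 0% = DMSO wells and 100% = wells with excess untagged CBFb-SMMHC; inhibitors lower the FRET ratio by blocking Runt binding to CBFb-SMMHC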
Hck-Nef inh: blocks Nef-activated human Hck kinase; AID 463187; P08631; 220,000 tested, 0.68% active; Recombinant Hck-YEEI plus Nef, Z-Lyte FRET kinase assay; inhibition, % at 20 µM;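 active = Hck-Nef kinase inhibition above about 50%, limit read from the data; inactive = inhibition below that limit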;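 also: 0% = DMSO with Hck plus Nef and 100% = Hck alone without Nef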
Target sequence (P08631 whole entry, looked up): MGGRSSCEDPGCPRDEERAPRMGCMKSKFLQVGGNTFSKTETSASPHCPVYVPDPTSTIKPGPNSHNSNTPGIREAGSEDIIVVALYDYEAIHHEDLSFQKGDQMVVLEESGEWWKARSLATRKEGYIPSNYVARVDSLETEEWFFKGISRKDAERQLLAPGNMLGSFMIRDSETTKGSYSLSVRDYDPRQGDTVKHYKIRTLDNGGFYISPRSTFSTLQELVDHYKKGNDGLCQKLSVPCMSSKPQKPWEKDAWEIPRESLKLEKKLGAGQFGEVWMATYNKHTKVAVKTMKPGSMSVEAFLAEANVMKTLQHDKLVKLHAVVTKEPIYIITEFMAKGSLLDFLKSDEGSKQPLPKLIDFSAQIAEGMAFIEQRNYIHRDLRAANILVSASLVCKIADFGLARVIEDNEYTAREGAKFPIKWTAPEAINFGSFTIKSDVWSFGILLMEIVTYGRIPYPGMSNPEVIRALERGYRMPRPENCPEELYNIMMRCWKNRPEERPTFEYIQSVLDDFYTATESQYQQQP
Active calls of the source: *; ? = inconclusive; / = not tested or not shown.

SMILES	RanGTP-Imp inh	Runt-CBFb FRET	Runt-SMMHC FRET	Hck-Nef inh
Cc1ccc(C(=O)N/C(=C/c2ccco2)C(=O)NCCc2c[nH]c3ccccc23)cc1	2.2	1.4	1.5	2.6
CC1CN(C(=O)COC(=O)c2ccc(F)cc2Cl)CC(C)O1 (configuration not stated)	5.9	/	/	/
Nc1n[nH]c2cc(=O)n(-c3cccc(C(F)(F)F)c3)nc12	118.3*	64.3*	85.9*	26.0
C/C(=N\NC(=O)CC#N)c1cc2ccc(O)cc2oc1=O	1.9	20.3	91.9*	-2.6
Cc1nn(-c2ccccc2)c2c1cc1c(=O)n(C)c(=O)nc-1n2-c1ccccc1F	?	8.8	23.4	87.4*
O=C(CN(C(=O)c1csnn1)c1ccc(Cl)cc1)NCCc1ccccc1	0.9	/	/	/
Cc1cc2oc(=O)cc(CN(C)Cc3ccccc3F)c2cc1Cl	3.4	/	/	/
CC12CC3(C)CC(C)(C1)CC(C(=O)NCc1ccccn1)(C2)C3	34.5*	-5.2	-2.3	-0.6
CCOC(=O)CN=C/C(C(C)=O)=C(/C)O	62.7*	0.6	0.0	3.5
CC(C)(C)C(=O)CSc1nc2c(c(-c3cccs3)c1C#N)CCC2	62.1*	1.1	27.9	12.9
CCN(CC)Cc1c(O)ccc2cc(-c3nc4ccccc4n3C)c(=O)oc12	131.6*	/	/	/
Cc1ccc(-n2c(-c3cccs3)nc3nc4ccccc4nc32)cc1	0.8	-0.2	-86.4	5.0
O=C(COC(=O)CCN1C(=O)/C(=C\C=C\c2ccccc2)SC1=S)Nc1cc(F)ccc1F	-3.7	-1.9	-16.0	126.4*
COc1cc(/C=N/Nc2snc(SC)c2C#N)cc(OC)c1OC	1.4	8.4	3.0	0.8
CCN1CCN(c2cc(-c3ccccc3)nc3cc(-c4cccc(F)c4)nn23)CC1	16.8*	1.8	33.3	8.4
Cc1ccccc1CN1CCN(S(=O)(=O)c2ccc(F)cc2)CC1	-0.1	-1.4	-1.2	7.4
COc1ccc(C(C(=O)NCC2CCCO2)N(C(=O)c2snc(C(N)=O)c2N)c2ccccc2C)cc1OC (configuration not stated)	0.6	/	/	/
Cc1nn(C)cc1C1C2=C(CC(C)(C)CC2=O)N(c2ccccc2)C2=C1C(=O)CC(C)(C)C2	12.1	0.3	3.5	16.7
Cc1ccc(-n2c(-c3ccccc3)c[n+]3c2CCc2ccccc2-3)c(C)c1	/	-2.6	-2.3	25.5
COC(=O)C1=CN(c2cc(C)cc(C)c2)C=C(C(=O)OC)C1c1cccc(F)c1	4.2	/	/	/
Cc1ccc(C(=O)C2=C(O)C(=O)N(CCN3CCOCC3)C2c2ccccn2)o1 (configuration not stated)	22.8*	1.2	5.6	0.2
CN(Cc1c(O)ccc2c1oc(=O)c1ccccc12)C1CCCCC1	-4.3	-8.6	-34.9	-4.5
Cc1c(C=O)c2ccccn2c1C(=O)c1cccs1	1.1	60.6*	87.1*	2.3
Cc1ccc(C(CC(=O)O)NC(=O)CN2C(=O)c3ccccc3C2=O)cc1 (configuration not stated)	69.7*	/	/	/
Cc1cc2c(c(=O)n1CCCn1ccnc1)C(c1ccco1)C(C#N)=C(N)O2 (configuration not stated)	5.3	46.1	107.9*	-0.6
SMILES	RanGTP-Imp inh	Runt-CBFb FRET	Runt-SMMHC FRET	Hck-Nef inh
NC(=O)c1cc2ccc(O)cc2oc1=Nc1ccccc1	175.6*	12.5	65.3*	46.4
Nc1cc(C(F)(F)F)ccc1OCC1CCCO1 (configuration not stated)	-1.3	/	/	/
COc1cc(/C=N\NC(=O)c2ccc(-c3ccccc3)cc2)ccc1OCC(N)=O	-0.8	/	/	/
OCCN1CN=C(Nc2nc3ccccc3s2)NC1	2.6	0.9	-1.8	9.3
Cc1cc(C)nc(N(C#N)Cc2cccc(Cl)c2)n1	50.6*	0.4	-1.1	20.2
Cc1nc2cc(N3CCN(C)CC3)c(NC(=O)Cc3ccccc3)cc2c(=O)n1Cc1ccccc1	6.7	-2.2	-1.0	2.0
N#Cc1c(NCCCO)nc(NCc2ccccc2)c2c1CCN(Cc1ccccc1)C2	89.5*	18.0	46.5	21.0
Cc1ccc(N=Nc2c(C)[nH]n(C(N)=S)c2=O)cc1	0.4	-2.2	-2.1	-33.4
Cn1c(=O)c([N+](=O)[O-])c(-n2cnc3ccccc32)c2ccccc21	-2.9	5.0	-1.1	5.4
Cc1nc2ccc(S(=O)(=O)Nc3cccc(-c4nc5cccnc5s4)c3)cc2s1	0.9	43.9	1.2	-9.4
CC(=Nc1ccc(C)cc1C)c1sc2ccccc2c1O	41.8*	-17.3	-25.6	13.8
